Measured values as given in ChEMBL document CHEMBL1126160, “Synthesis and structure-activity relationships of 7-diazabicycloalkylquinolones, including danofloxacin, a new quinolone antibacterial agent for veterinary medicine” (J Med Chem, 1992).
≈ marks a conversion by molar mass, not a printed value.

Legend:
Assay type in all cases: functional
[1] = system: Clostridium perfringens; experiment: microbe, parasite or virus in culture
[2] = system: Bordetella bronchiseptica; experiment: In vitro antibacterial activity against aerobically grown Bordetella bronchiseptica (73A009)
Method in brief: (§1)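 Agar dilution MICs. Aerobic strains were tested on brain heart infusion agar and incubated aerobically at 37 °C for 18–20 h.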

[3] = system: Salmonella enterica; experiment: In vitro antibacterial activity against aerobically grown Salmonella choleraesuis (58B015)
[4] = In vitro antibacterial activity against Aerobically grown Pasteurella haemolytica (59B018); details: Mannheimia haemolytica
Method in brief: as §1

[5] = system: Trueperella pyogenes; experiment: In vitro antibacterial activity against anaerobically grown Actinomyces pyogenes (14D002)
Method in brief: (§2)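 Agar dilution MICs. Anaerobic strains were tested on tryptose agar with 5% bovine blood and incubated 48 h at 39 °C in an anaerobe chamber under N2/CO2/H2 (80:10:10).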

[6] = system: Phocaeicola vulgatus; experiment: In vitro antibacterial activity against anaerobically grown Bacteroides vulgatus (78D029)
Method in brief: as §2

[7] = system: Escherichia coli; experiment: In vitro antibacterial activity against aerobically grown Escherichia coli (51A538)
Method in brief: as §1

[8] = In vitro evaluation for antibacterial activity against anaerobically grown Treponema hyodysenteriae (94A007); details: Brachyspira hyodysenteriae
[9] = system: Staphylococcus aureus; experiment: In vitro antibacterial activity against aerobically grown Staphylococcus aureus (54B004)
Method in brief: as §1

[10] = system: Actinobacillus pleuropneumoniae; experiment: In vitro antibacterial activity against anaerobically grown Actinobacillus pleuropneumoniae ([…])
Method in brief: as §2

[11] = system: Pasteurella multocida; experiment: In vitro antibacterial activity against aerobically grown Pasteurella multocida (59A006)
Method in brief: as §1

[12] = system: Escherichia coli; experiment: Escherichia coli DNA cleavage endpoint value which is the minimum amount required (in micro g/mL) to induce detectable cleavage of supercoiled pBR322 substrate to linear form (gyrase); details: read-out: MIC
Method in brief: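 DNA gyrase A and B subunits were purified from E. coli overproducers. About 2 units of holoenzyme were incubated with pBR322 in Tris-HCl pH 7.5 containing MgCl2, spermidine, DTT, 0.2 mM ATP, BSA and tRNA. Drug was added as 2-fold serial dilutions, and reactions ran for 60 min at 25 °C. Reactions were stopped with SDS and proteinase K, then run on agarose and stained with ethidium. The endpoint was the lowest concentration giving detectable linear DNA.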

Row | SMILES | MIC [1] [µg/mL] | MIC [2] [µg/mL] | MIC [3] [µg/mL] | MIC [4] [µg/mL] | MIC [5] [µg/mL] | MIC [6] [µg/mL] | MIC [7] [µg/mL] | MIC [8] [µg/mL] | MIC [9] [µg/mL] | MIC [10] [µg/mL] | MIC [11] [µg/mL] | minimum concentration inducing gyrase-mediated DNA cleavage [12] [µg/mL]
1 | CN1[C@@H]2CC[C@H]1CN(c1cc3c(cc1F)c(=O)c(C(=O)O)cn3-c1ccc(F)cc1)C2.Cl.O | 3.13 | > 1.56 | > 1.56 | 0.78 | > 3.13 | 0.78 | 1.56 | 1.56 | 0.78 | 0.78 | 0.2 | 
2 | CN1C[C@@H]2C[C@H]1CN2c1c(F)cc2c(=O)c(C(=O)O)cn(-c3ccc(F)cc3)c2c1F | 0.39 (≈ 0.908 µM) | > 1.56 | 0.39 (≈ 0.908 µM) | 0.2 (≈ 0.466 µM) | > 3.13 | 3.13 (≈ 7.29 µM) | 0.2 (≈ 0.466 µM) | 1.56 (≈ 3.63 µM) | 0.39 (≈ 0.908 µM) | 0.05 (≈ 0.116 µM) | 0.02 (≈ 0.0466 µM) | 0.39
3 | CN1[C@@H]2CC[C@H]1CN(c1c(F)cc3c(=O)c(C(=O)O)cn(CCF)c3c1F)C2 | 0.78 (≈ 1.97 µM) | 6.25 (≈ 15.8 µM) | 1.56 (≈ 3.95 µM) | 0.78 (≈ 1.97 µM) | > 3.13 | > 3.13 | 0.78 (≈ 1.97 µM) | > 3.13 | 1.56 (≈ 3.95 µM) | 0.39 (≈ 0.986 µM) | 0.39 (≈ 0.986 µM) | 0.39
4 | O=C(O)c1cn(-c2ccc(F)cc2)c2cc(N3C[C@@H]4C[C@H]3CN4)c(F)cc2c1=O | 0.2 (≈ 0.503 µM) | > 1.56 | 0.2 (≈ 0.503 µM) | 0.1 (≈ 0.252 µM) | 3.13 (≈ 7.88 µM) | 3.13 (≈ 7.88 µM) | 0.1 (≈ 0.252 µM) | 1.56 (≈ 3.93 µM) | 0.78 (≈ 1.96 µM) | 0.1 (≈ 0.252 µM) | 0.02 (≈ 0.0503 µM) | 1.56
5 | CN1C2CC[C@@H]1CCN(c1cc3c(cc1F)c(=O)c(C(=O)O)cn3-c1ccc(F)cc1)C2 | 0.39 (≈ 0.887 µM) | > 1.56 | > 1.56 | 1.56 (≈ 3.55 µM) | > 3.13 | > 3.13 | 1.56 (≈ 3.55 µM) | 0.13 (≈ 0.296 µM) | 0.78 (≈ 1.77 µM) | 0.78 (≈ 1.77 µM) | 0.2 (≈ 0.455 µM) | 0.19
6 | C=Cn1cc(C(=O)O)c(=O)c2cc(F)c(N3C[C@H]4CC[C@@H](C3)N4C)cc21 | 0.78 (≈ 2.18 µM) | 12.5 (≈ 35 µM) | 0.78 (≈ 2.18 µM) | 0.39 (≈ 1.09 µM) | 3.13 (≈ 8.76 µM) | 6.25 (≈ 17.5 µM) | 0.78 (≈ 2.18 µM) | 1.56 (≈ 4.37 µM) | 0.2 (≈ 0.56 µM) | 0.2 (≈ 0.56 µM) | 0.1 (≈ 0.28 µM) | 0.39
7 | CN1C[C@@H]2C[C@H]1CN2c1c(F)cc2c(=O)c(C(=O)O)cn(-c3ccc(F)cc3F)c2c1F | 0.39 (≈ 0.872 µM) | > 1.56 | 0.39 (≈ 0.872 µM) | 0.1 (≈ 0.224 µM) | 1.56 (≈ 3.49 µM) | 1.56 (≈ 3.49 µM) | 0.2 (≈ 0.447 µM) | > 3.13 | 0.2 (≈ 0.447 µM) | 0.1 (≈ 0.224 µM) | 0.02 (≈ 0.0447 µM) | 0.78
8 | CN1C2CC[C@@H]1CCN(c1c(F)cc3c(=O)c(C(=O)O)cn(C4CC4)c3c1F)C2 | 0.39 (≈ 0.967 µM) | > 1.56 | 0.1 (≈ 0.248 µM) | 0.1 (≈ 0.248 µM) | 1.56 (≈ 3.87 µM) | 0.78 (≈ 1.93 µM) | 0.1 (≈ 0.248 µM) | > 3.13 | 0.2 (≈ 0.496 µM) | 0.1 (≈ 0.248 µM) | 0.02 (≈ 0.0496 µM) | 0.39
9 | CN1C2CC[C@@H]1CCN(c1nc3c(cc1F)c(=O)c(C(=O)O)cn3C1CC1)C2 | 0.78 (≈ 2.02 µM) | 0.78 (≈ 2.02 µM) | 0.78 (≈ 2.02 µM) | 0.39 (≈ 1.01 µM) | > 3.13 | > 3.13 | 0.39 (≈ 1.01 µM) | 3.13 (≈ 8.1 µM) | 0.78 (≈ 2.02 µM) | 0.2 (≈ 0.518 µM) | 0.1 (≈ 0.259 µM) | 3.12
10 | Cl.O.O=C(O)c1cn(CCF)c2cc(N3CCN4CCC3CC4)c(F)cc2c1=O | 0.2 | 1.56 | 0.1 | 0.02 | > 3.13 | > 3.13 | 0.2 | 1.56 | 0.78 | 0.02 | 0.05 | 0.39
11 | C=Cn1cc(C(=O)O)c(=O)c2cc(F)c(N3CC[C@H]4CCC(C3)N4C)cc21 | 0.78 (≈ 2.1 µM) | 1.56 (≈ 4.2 µM) | 1.56 (≈ 4.2 µM) | 1.56 (≈ 4.2 µM) | > 3.13 | > 3.13 | 0.78 (≈ 2.1 µM) | 3.13 (≈ 8.43 µM) | 1.56 (≈ 4.2 µM) | 0.78 (≈ 2.1 µM) | 0.2 (≈ 0.538 µM) | 6.25
12 | CN1C[C@@H]2C[C@H]1CN2c1c(F)cc2c(=O)c(C(=O)O)cn(-c3ccc(F)cc3F)c2c1Cl | 0.39 (≈ 0.841 µM) | > 1.56 | 0.39 (≈ 0.841 µM) | 0.1 (≈ 0.216 µM) | 3.13 (≈ 6.75 µM) | 0.78 (≈ 1.68 µM) | 0.2 (≈ 0.431 µM) | > 3.13 | 0.2 (≈ 0.431 µM) | 0.1 (≈ 0.216 µM) | 0.01 (≈ 0.0216 µM) | 3.12
13 | O=C(O)c1cn(C2CC2)c2c(F)c(N3C[C@@H]4C[C@H]3CN4)c(F)cc2c1=O | 0.05 (≈ 0.138 µM) | 0.39 (≈ 1.08 µM) | 0.01 (≈ 0.0277 µM) | 0.005 (≈ 0.0138 µM) | 0.39 (≈ 1.08 µM) | 1.56 (≈ 4.32 µM) | 0.01 (≈ 0.0277 µM) | 1.56 (≈ 4.32 µM) | 0.39 (≈ 1.08 µM) | < 0.005 | 0.005 (≈ 0.0138 µM) | 0.09
14 | CN1[C@@H]2CC[C@H]1CN(c1cc3c(cc1F)c(=O)c(C(=O)O)cn3CCF)C2.Cl.O | 0.39 | 3.13 | 0.39 | 0.2 |  | 6.25 | 0.2 | 3.13 | 0.2 | 0.1 | 0.2 | 3.12
15 | CN1C2CC[C@@H]1CCN(c1cc3c(cc1F)c(=O)c(C(=O)O)cn3C)C2 |  | > 25 | 6.25 (≈ 17.4 µM) | 6.25 (≈ 17.4 µM) |  |  | 6.25 (≈ 17.4 µM) |  | 1.56 (≈ 4.34 µM) |  | 6.25 (≈ 17.4 µM) | 6.25
16 | CN1C[C@@H]2C[C@H]1CN2c1c(F)cc2c(=O)c(C(=O)O)cn(C3CC3)c2c1F | 3.12 (≈ 8.31 µM) | 0.39 (≈ 1.04 µM) |  | < 0.05 | 0.78 (≈ 2.08 µM) | 3.12 (≈ 8.31 µM) | < 0.05 | 1.56 (≈ 4.16 µM) | 0.1 (≈ 0.266 µM) | < 0.05 | < 0.05 | 0.39
